Marks after values point to notes of the source that are not given here.
Key:
p-mTOR [S2481 and 2448] = assay: Immunoblot of p-mTOR in U87 cells; type: cell-based, human; details: 6.3 μM ON123300 alone or with 13.3 μM GFN, 1 h
Method in brief: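 U87 cells were treated 1 h with 6.3 μM test compound, 13.3 μM EGFR inhibitor or both. Lysis buffer held PMSF plus phosphatase and protease inhibitors; lysates were sonicated and spun at 21,000 × g. 20 μg protein per lane went on SDS-PAGE and PVDF, blocked in 5% milk. Primary antibody was 1 h at room temperature or overnight at 4°C. Bands quantified densitometrically as percentages; mean ± S.D. of three experiments.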

p-Akt [1] = assay: p-Akt in GBM39 cells; type: cell-based; details: Homo sapiens, GBM39, read-out: nadir p-Akt inhibition relative to the control
p-Akt [2] = assay: p-Akt in U87 cells by western blot / MSD assay; type: cell-based, human; details: 6.3 μM
Method in brief: (§1)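 U87 cells received increasing test compound concentrations for 1 h, or 6.3 μM over a time course. Phospho- and total Akt/Erk were measured by western blot or MSD multispot immunoassay, loading 20 μg (Akt) or 5 μg (Erk) lysate in duplicate. Plates were incubated overnight at 4°C, then detection antibody for 2 h at room temperature. Signals were background-corrected; phospho/total percentage expressed relative to control.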

[3] = system: phosphorylated Akt, CREB, JNK pan, Erk, p38γ; assay: Human phospho-MAPK array in U87 cells; type: cell-based; details: 6.3 μM, 1 h
Method in brief: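 U87 cells on 10 cm plates were exposed to 6.3 μM test compound for 1 h, rinsed in cold PBS and lysed at 1 × 10^7 cells/ml, rocking 30 min at 4°C. 200 μg of supernatant protein was mixed with detection antibody cocktail for 1 h at room temperature. The mixture was applied to array membranes overnight at 4°C, then streptavidin-HRP for 30 min. Chemiluminescent spots were recorded on X-ray film.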

U87 cells [4] = assay: Flow cytometric cell cycle analysis; type: cell-based, human; details: 24 h
Akt = assay: Biochemical kinase screen
[5] = system: p-Akt in intracerebral U87 brain tumors; assay: In vivo pharmacodynamics: p-Akt in brain tumor; set-up: species or system mouse; details: for p-Akt nadir, of control: within 30 min
Method in brief: (§2)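 NIH Swiss nude mice carried U87 cells (10^6 in 10 μl PBS) implanted stereotactically into the caudate putamen. Test compound was given as an IV tail-vein bolus of 5 or 25 mg/kg, or 25 mg/kg 1 h after oral EGFR inhibitor (200 mg/kg). Tumours were collected from 5 min to 10 h (17 h with co-dosing) and lysed at 20 μl buffer/mg. Phospho/total Akt and Erk were measured by MSD as percent of control, at least three mice per time point. ABEC was reported in %-h.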

Rb S780 phosphorylation = assay: Western blot of phosphorylated Rb S780 in U87 cells; type: cell-based, human; details: 6.3 μM, 1 h, mean ± S.D.
Method in brief: (§3)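 U87 cells in DMEM with 10% FBS at 37°C, 5% CO2, grown on 10 cm plates and exposed to test compound for 1 h. Lysed on ice in buffer containing PMSF, phosphatase and protease inhibitors; 20 μg protein run on SDS-PAGE and blotted to PVDF. Detected with IRDye/Alexa 680 secondaries and quantified by Odyssey imaging against total protein and β-actin, relative to control. Blots repeated at least three times.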

[6] = system: p-Erk in intracerebral U87 brain tumors; assay: In vivo pharmacodynamics: p-Erk in brain tumor; set-up: species or system mouse
Method in brief: as §2

p-Erk [7] = assay: p-Erk in GBM39 cells; type: cell-based, human; details: 4μM
p-C-Raf S259 = assay: Western blot of p-C-Raf S259 in U87 or U87PTEN cells; type: cell-based, human; details: 6.3 μM, 1 h
Method in brief: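 U87 or PTEN-expressing U87 cells in 6-well plates were pretreated 1 h with vehicle, 50 μM LY294002 or 1 μM wortmannin. Test compound was then added at 6.3 μM for 1 h. Lysates (20 μg protein) were resolved by SDS-PAGE, transferred to PVDF, blocked in 5% milk and immunoblotted.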

VEGFR3 = VEGFR3 (Homo sapiens, UniProt P35916); assay: Biochemical kinase screen
[8] = In vivo pharmacokinetics in mice bearing intracerebral U87 tumors; set-up: species or system mouse; details: for AUC / Kp / Tmax / clearance / Vd / half-life: NIH Swiss nude, mouse, iv; for Kp: Pbt (brain tumor partition coefficient, AUCbt/AUCp); for clearance: CL; for Vd: Vss; for half-life: t½; for peak concentration in brain: at 5 min
Method in brief: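 Same intracerebral U87 nude-mouse model, single IV tail-vein bolus of 5 or 25 mg/kg. Plasma, normal brain and tumour were taken from 3–4 mice per time point (5 min–10 h). Tissues were saline-rinsed and homogenised 20% w/w in water. Samples (10 μl) were protein-precipitated with 40 μl cold acetonitrile and quantified by ESI LC/MS/MS. Noncompartmental analysis; AUC to last observable concentration by linear-log interpolation.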

U87 cells [9] = assay: Annexin V apoptosis by flow cytometry; type: cell-based, human; details: 24 h
Method in brief: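 U87 cells in 12-well plates, cultured overnight, then exposed 24 h to test compound (6.3 μM), an EGFR inhibitor (13.3 μM) or both. Floating and attached cells were pooled and stained with Annexin V-FITC (10 μg/ml) in HEPES-buffered saline (pH 7.4) with Ca2+ and Mg2+. Flow cytometry at 5000 events/sample. Reported as mean ± S.D. of three experiments.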

[10] = system: panel of 11 glioma models including a patient-derived model [GBM10]; assay: SRB cytotoxicity assay, panel of glioma models; type: cell-based, human; details: compared with U87 cells; Fig. S1
P70S6K phosphorylation = assay: Western blot of phosphorylated P70S6K in U87 cells; type: cell-based, human; details: 6.3 μM, 1 h, mean ± S.D.
Method in brief: as §3

[11] = system: 40S ribosomal protein S6 [rpS6] phosphorylation; assay: Western blot of phosphorylated rpS6 in U87 cells; type: cell-based, human; details: 6.3 μM, 1 h, mean ± S.D.
Method in brief: as §3

p-Erk [12] = assay: p-Erk in U87 cells by western blot / MSD assay; type: cell-based, human
Method in brief: as §1

ABC transporters = details: based on previous studies; cited from earlier work
[13] = system: p-Akt, phosphorylation of its downstream proteins and p-Erk; assay: Western blot of p-Akt, its downstream proteins and p-Erk in U87 cells; type: cell-based, human; details: 70 μM ON1231120 or 10 μM ON1231320, 1 h
Method in brief: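 U87 cells on 10 cm plates, 1 h exposure to test compound. Lysates were prepared in buffer with PMSF and phosphatase/protease inhibitors, sonicated, held 30 min on ice and cleared at 21,000 × g for 10 min at 4°C. Blotting used 20 μg protein on SDS-PAGE and PVDF, blocked in 5% nonfat milk. Primary antibodies 1 h at room temperature or overnight at 4°C.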

[14] = plasma, 5 mg/kg, ON123300 5 mg/kg IV
[15] = plasma, 25 mg/kg, ON123300 25 mg/kg IV

Chain of VEGFR3 (P35916 25-1363): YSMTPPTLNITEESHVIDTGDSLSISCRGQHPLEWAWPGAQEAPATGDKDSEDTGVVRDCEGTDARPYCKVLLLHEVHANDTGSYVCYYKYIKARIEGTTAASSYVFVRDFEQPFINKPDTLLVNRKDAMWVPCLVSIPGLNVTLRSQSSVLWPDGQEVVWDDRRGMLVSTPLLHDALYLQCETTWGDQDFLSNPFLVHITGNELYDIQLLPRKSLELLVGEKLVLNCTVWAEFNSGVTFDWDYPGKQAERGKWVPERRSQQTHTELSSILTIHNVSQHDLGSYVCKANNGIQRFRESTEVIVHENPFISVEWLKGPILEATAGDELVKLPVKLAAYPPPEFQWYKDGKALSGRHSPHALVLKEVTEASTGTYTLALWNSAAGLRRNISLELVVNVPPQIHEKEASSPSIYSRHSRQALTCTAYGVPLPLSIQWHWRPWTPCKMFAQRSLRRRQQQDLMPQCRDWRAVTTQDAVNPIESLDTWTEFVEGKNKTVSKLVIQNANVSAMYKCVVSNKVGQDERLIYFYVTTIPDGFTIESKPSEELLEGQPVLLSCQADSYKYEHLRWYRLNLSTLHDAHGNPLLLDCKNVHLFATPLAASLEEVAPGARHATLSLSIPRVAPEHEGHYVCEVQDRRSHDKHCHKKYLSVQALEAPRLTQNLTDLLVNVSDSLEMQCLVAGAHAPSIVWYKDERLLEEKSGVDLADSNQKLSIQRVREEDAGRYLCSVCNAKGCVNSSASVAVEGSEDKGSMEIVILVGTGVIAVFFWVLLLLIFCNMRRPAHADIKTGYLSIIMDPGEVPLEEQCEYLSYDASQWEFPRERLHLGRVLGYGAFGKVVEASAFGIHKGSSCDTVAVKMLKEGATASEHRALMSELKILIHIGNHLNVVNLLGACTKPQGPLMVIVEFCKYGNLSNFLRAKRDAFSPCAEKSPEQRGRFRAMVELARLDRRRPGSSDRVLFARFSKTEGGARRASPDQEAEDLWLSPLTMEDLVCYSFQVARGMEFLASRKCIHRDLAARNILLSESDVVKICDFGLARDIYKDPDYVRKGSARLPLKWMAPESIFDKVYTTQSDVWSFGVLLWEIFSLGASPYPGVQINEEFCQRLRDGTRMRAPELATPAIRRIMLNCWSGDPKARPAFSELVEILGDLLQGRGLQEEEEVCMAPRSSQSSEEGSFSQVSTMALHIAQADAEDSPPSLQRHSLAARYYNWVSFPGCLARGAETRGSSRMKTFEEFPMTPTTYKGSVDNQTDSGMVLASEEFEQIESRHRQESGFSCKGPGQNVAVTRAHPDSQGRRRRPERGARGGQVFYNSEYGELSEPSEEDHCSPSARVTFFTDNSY

CN1CCN(c2ccc(Nc3ncc4cc(C#N)c(=O)n(C5CCCC5)c4n3)cc2)CC1 [ON123300]
expression of p-mTOR S2448 (p-mTOR [S2481 and 2448]): 86% ± 3.1 | expression of p-mTOR S2481 (p-mTOR [S2481 and 2448]): 102% ± 5.2 | inhibition at 4 µM (p-Akt [1]): 55% | time of p-Akt nadir (p-Akt [2]): 30 min | phosphorylation of Akt relative to control (p-Akt [2]; 1 h, western blot, mean ± S.D.): 40.1% ± 5.7 | p-Erk and p38γ levels [3]: increased | phosphorylated Akt, CREB and JNK pan expression levels [3]: decreased | increase in the percentage of cells in the G2/M phase vs control (U87 cells [4]): ~2.5 fold | percentage of cells in the G2/M phase (U87 cells [4]; 6.3 μM ON123300 alone or with 13.3 μM GFN, control 10.4 ± 0.6%): 38.2 ± 01.4% | direct inhibition of Akt (Akt): did not directly inhibit | change in p-Akt ABEC from 5 mg/kg to 25 mg/kg ([5]; IV): 5 fold | ABEC p-Akt ([5]; ON123300 5 mg/kg IV): 63.2 %_h | p-Akt nadir, of control ([5]; ON123300 5 mg/kg IV): 73% | ABEC p-Akt ([5]; ON123300 25 mg/kg IV): 304.9 %_h | ABEC p-Akt ([5]; ON123300 25 mg/kg IV 1 h after oral 200 mg/kg GFN): 765.0 %_h | ABEC p-Akt ([5]; ON123300 25 mg/kg IV plus oral 200 mg/kg GFN): 765 %-h | p-Akt nadir ([5]; ON123300 25 mg/kg IV plus oral 200 mg/kg GFN, at 4 h after the ON123300 dose): about 30% | p-Akt level at 10 h ([5]; ON123300 25 mg/kg IV, 10 h): ~60% | p-Akt nadir, of control ([5]; ON123300 25 mg/kg IV): 60% | phosphorylation of Rb S780 relative to control (Rb S780 phosphorylation): 54.5% ± 6.3 | p-Erk spike at 5 min ([6]; ON123300 5 mg/kg IV, 5 min): 159% | p-Erk maximum relative to baseline ([6]; ON123300 25 mg/kg IV): 161% | p-Erk, of control, at 17 h ([6]; ON123300 25 mg/kg IV plus oral 200 mg/kg GFN, 17 h following the ON123300 dose): 80% | p-Erk peak activation ([6]; ON123300 25 mg/kg IV plus oral 200 mg/kg GFN, at 5 min): 120% | ABEC p-Erk ([6]; ON123300 25 mg/kg IV plus oral 200 mg/kg GFN, below the baseline): 273.9 %-h | ABEC p-Erk ([6]; ON123300 25 mg/kg IV, ABEC above the baseline): 144.1^# %_h | ABEC p-Erk ([6]; ON123300 25 mg/kg IV, above the baseline): 144 %-h | peak p-Erk activation relative to the control (p-Erk [7]): 174% | p-C-Raf S259 expression (p-C-Raf S259): partially decreased | inhibitory action against VEGFR3 (VEGFR3): appreciable inhibitory action | AUC ([8]; brain tumor, 5 mg/kg, AUCbt, ON123300 5 mg/kg IV): 6890 ng·h/mL | Kp ([8]; brain tumor, 5 mg/kg, ON123300 5 mg/kg IV): 5.7 | AUC ([8]; brain tumor, 25 mg/kg, AUCbt, brain tumor, ON123300 25 mg/kg IV 1 h after oral 200 mg/kg GFN): 49400 ng·h/mL | AUC ([8]; brain tumor, 25 mg/kg, AUCbt, ON123300 25 mg/kg IV): 63200 ng·h/mL | Kp ([8]; brain tumor, 25 mg/kg, ON123300 25 mg/kg IV): 15 | Tmax ([8]; brain tumor, 25 mg/kg, Tmax brain tumor, ON123300 25 mg/kg IV): 1 h | AUC ([8]; brain, 5 mg/kg, AUCb, ON123300 5 mg/kg IV): 3120 ng·h/mL | AUC ([8]; brain, 25 mg/kg, AUCb, ON123300 25 mg/kg IV): 11700 ng·h/mL | Tmax ([8]; brain, 25 mg/kg, Tmax brain, ON123300 25 mg/kg IV): 0.083 h | AUC ([8]; plasma, 5 mg/kg, AUCp, ON123300 5 mg/kg IV): 1210 ng·h/mL | clearance [8, 14]: 69.1 mL/min/kg | Vd ([8]; plasma, 5 mg/kg, plasma, ON123300 5 mg/kg IV): 3.6 L/kg | half-life [8, 14]: 1.5 h | AUC ([8]; plasma, 25 mg/kg, AUCp, ON123300 25 mg/kg IV): 4220 ng·h/mL | clearance [8, 15]: 98.7 mL/min/kg | Vd ([8]; plasma, 25 mg/kg, plasma, ON123300 25 mg/kg IV): 10.2 L/kg | half-life [8, 15]: 1.5 h | reduction in the total clearance of ON123300 in the presence of GFN ([8]; ON123300 25 mg/kg IV, oral 200 mg/kg GFN): 33% | Cmax brain tumor ([8]; brain tumor, ON123300 5 mg/kg IV): 6493 ng/mL | Cmax brain tumor ([8]; brain tumor, ON123300 25 mg/kg IV): 27250 ng/mL | Cmax brain tumor ([8]; brain tumor, ON123300 25 mg/kg IV 1 h after oral 200 mg/kg GFN): 20900 ng/mL | peak concentration in brain ([8]; brain, ON123300 5 mg/kg IV): 5735 ng/g | peak concentration in brain ([8]; brain, ON123300 25 mg/kg IV): 12432 ng/g | Cmax brain ([8]; brain, ON123300 25 mg/kg IV): 12432.5 ng/mL | Cmax brain ([8]; brain, ON123300 25 mg/kg IV 1 h after oral 200 mg/kg GFN): 16300 ng/mL | increase in AUCp from 5 mg/kg to 25 mg/kg ([8]; plasma, IV): 3.5 fold | apoptotic cell death (Annexin V staining) (U87 cells [9]): induced cell death by apoptosis in a dose-dependent manner | inhibition of cell proliferation in a panel of 11 glioma models [10]: quite comparable to that observed to U87 cells | phosphorylation of P70S6K relative to control (P70S6K phosphorylation): 31.8 %± 2.1 | phosphorylation of rpS6 relative to control [11]: 60.5% ± 1.0 | p-Erk relative to control (p-Erk [12]; 6.3 μM, 1 h, western blot, mean ± S.D.): 120 % ± 6.9 | p-Erk elevation relative to pre-treatment (p-Erk [12]; 6.3 μM, over 6 h): about 2 fold | concentration giving 100% increase in p-Erk compared to vehicle (p-Erk [12]; 1 h, western blot and MSD): about 7 μM | substrate for the ABC transporters (ABC transporters): unlikely to be a substrate

Cn1c(=O)c(S(=O)(=O)c2ccc(F)cc2F)cc2cnc(Nc3ccc4[nH]ccc4c3)nc21 [ON1231320]
effects on p-Akt, its downstream proteins and p-Erk [13]: negligible effects

COc1cc2ncnc(Nc3ccc(F)c(Cl)c3)c2cc1OCCCN1CCOCC1 [GFN, gefitinib, reference compound]
percentage of cells in the G1 phase (U87 cells [4]; 13.3 μM GFN, control 66 ± 0.9%): 80.9 ± 2.5% | apoptotic cell death (Annexin V staining) (U87 cells [9]): did not cause apoptotic cell death
